From ChEMBL document CHEMBL5154895, “Mechanistic Studies and In Vivo Efficacy of an Oxadiazole-Containing Antibiotic” (J Med Chem, 2022)
Converted amounts (≈) assume the structure as drawn. The source made the active and inactive calls. The calls are words filed in the database; no cut-off is given here.

Tests used:
[1] = test system: Staphylococcus aureus; assay: Antibacterial activity against vancomycin-resistant Staphylococcus aureus 12 assessed as inhibition of bacterial growth incubated for 18 to 20 hrs by broth microdilution method; assay type: functional; details: time 18-20 hrs
Outline: (§1)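 Broth microdilution per CLSI. Inoculum was set to 0.5 McFarland and diluted in CAMHB to about 5×10^5 CFU/mL. Serial dilutions of agent were incubated aerobically at 37 °C for 18–20 h. MIC was read visually as the lowest concentration with complete growth inhibition.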

[2] = test system: Staphylococcus aureus; assay: Downregulation of NarG protein expression in Staphylococcus aureus assessed as log2 of fold change in protein level measured after 2 hrs by LC-MS/MS analysis relative to control; assay type: functional
Outline: (§2)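 S. aureus ATCC 25923 at OD600 0.6 was treated with compound or DMSO for 2 h at 37 °C, normalised to OD600 1.1, and washed in PBS. Cells were pressure-lysed in 100 mM ammonium bicarbonate, then acetone-precipitated, reduced with DTT, alkylated with iodoacetamide, and digested with trypsin/Lys-C. Peptides were desalted and run on LC-MS/MS. Label-free quantitation used proteins present in all 3 samples, filtered at p<0.05 against DMSO.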

[3] = test system: Staphylococcus aureus; assay: Downregulation of site-specific integrase protein expression in Staphylococcus aureus measured after 2 hrs by LC-MS/MS analysis; assay type: functional
Outline: (§3)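 S. aureus ATCC 25923 at OD600 0.6 exposed to compound or DMSO control for 2 h at 37°C, normalized to OD600 1.1 and PBS-washed. Cells were pressure-cycling lysed in 100 mM ammonium bicarbonate, and 50 μg protein was acetone-precipitated, reduced and alkylated, then Trypsin/Lys-C digested and C18-desalted. About 1 μg peptides went to LC-MS/MS. Label-free quantitation kept proteins present in all 3 samples, filtered at p <0.05.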

[4] = test system: Mus musculus; assay: Acceleration of wound healing in methicillin-resistant Staphylococcus aureus USA300 infected Balb/c mouse model assessed as reduction in IL-1beta level in skin wounds administered topically twice daily 2 days post infection and measured after 5 days post compound treatment; assay type: functional, organism-based; details: time 5.0 day
Outline: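 Mice had two 6-mm dorsal excisional wounds, each infected with 20 μL of 4.2×10^9 CFU/mL MRSA USA300 and covered with Tegaderm. Treatment began 2 days after infection (n=5 per group): 2% compound in petroleum jelly applied topically twice daily for 5 days. Right-wound homogenates in PBS were centrifuged, supernatants pooled per group, and protein normalised by BCA. Cytokines were measured by mouse cytokine array (pg/mL).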

[5] = test system: Staphylococcus aureus; assay: Antibacterial activity against vancomycin-resistant Staphylococcus aureus 10 assessed as inhibition of bacterial growth incubated for 18 to 20 hrs by broth microdilution method; assay type: functional; details: time 18-20 hrs; outline: as §1
[6] = Toxicity in Balb/c mouse infected with methicillin-resistant Staphylococcus aureus USA300 assessed as necrosis administered topically twice daily 2 days post infection and measured after 5 days post compound treatment by H and E staining based histopathological analysis; details: in vivo, topical_or_ocular, 120 h, time 5 day
Outline: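 MRSA USA300-infected punch wounds in mice, n=5. Topical 2% agent or petroleum jelly vehicle twice daily from day 2 for 5 days. The left wound was formalin-fixed, cut into 4-μm sections and H&E-stained. Whole slides were scanned and assessed by a board-certified veterinary pathologist for necrosis, inflammation, haemorrhage and related features.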

[7] = test system: Staphylococcus aureus; assay: Antibacterial activity against Staphylococcus aureus MRSA ATCC 33592 assessed as inhibition of bacterial growth incubated for 18 to 20 hrs by broth microdilution method; assay type: functional; details: time 18-20 hrs
Outline: (§4)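 Broth microdilution per CLSI. Inoculum at 0.5 McFarland, diluted in cation-adjusted Mueller Hinton broth to about 5 × 10^5 CFU/mL. Serial compound dilutions incubated aerobically at 37° C for 18–20 hours. MIC taken as the lowest concentration completely inhibiting visible growth.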

[8] = test system: Staphylococcus aureus; assay: Inhibition of Glc2-DAG in Staphylococcus aureus ATCC 25923 assessed as reduction in alpha-naphthol at 0.25 to 2 ug/ml measured after 5 hrs by thin layer chromatography; details: dose 0.25-2 µg/ml
Outline: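 Cells were normalized to OD600 0.9 and washed in 0.1 M sodium acetate pH 4.7. Lipids were Bligh-Dyer extracted and dried under nitrogen, then run on TLC with α-naphthol/sulfuric acid staining. The stained band was identified as Glc2-DAG by MALDI-TOF.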

[9] = test system: Staphylococcus epidermidis; assay: Antibacterial activity against Staphylococcus epidermidis NRS 101 assessed as inhibition of bacterial growth incubated for 18 to 20 hrs by broth microdilution method; assay type: functional; details: time 18-20 hrs; outline: as §4
[10] = test system: Staphylococcus aureus; assay: Upregulation of Bsh protein expression in Staphylococcus aureus assessed as log2 of fold change in protein level measured after 2 hrs by LC-MS/MS analysis relative to control; assay type: functional; outline: as §3
[11] = test system: Staphylococcus aureus; assay: Downregulation of MAP domain-containing protein expression in Staphylococcus aureus measured after 2 hrs by LC-MS/MS analysis; assay type: functional; outline: as §2
[12] = test system: Staphylococcus aureus; assay: Upregulation of dihydroxyacetone kinase subunit L expression in Staphylococcus aureus measured after 2 hrs by LC-MS/MS analysis; assay type: functional; outline: as §3
[13] = test system: Staphylococcus aureus; assay: Downregulation of molybdenum ABC transporter ATP-binding protein expression in Staphylococcus aureus measured after 2 hrs by LC-MS/MS analysis; assay type: functional; outline: as §3
[14] = test system: Staphylococcus aureus; assay: Downregulation of Nuc protein expression in Staphylococcus aureus assessed as log2 of fold change in protein level measured after 2 hrs by LC-MS/MS analysis relative to control; assay type: functional; outline: as §2
[15] = test system: Staphylococcus aureus; assay: Downregulation of protein EssC expression in Staphylococcus aureus measured after 2 hrs by LC-MS/MS analysis; assay type: functional; outline: as §3
[16] = test system: Staphylococcus aureus; assay: Upregulation of 30S ribosomal protein S20 expression in Staphylococcus aureus measured after 2 hrs by LC-MS/MS analysis; assay type: functional; outline: as §3
[17] = In vivo antibacterial activity against methicillin-resistant Staphylococcus aureus USA300 infected in Balb/c mouse model assessed as reduction in bacterial infection in skin wounds administered topically twice daily 2 days post infection and measured after 5 days post compound treatment by CFU counting; design: scale not given: the % may be the effect or the level left; details: time 5 day
[18] = test system: Staphylococcus aureus; assay: Downregulation of threonine synthase protein expression in Staphylococcus aureus measured after 2 hrs by LC-MS/MS analysis; assay type: functional; outline: as §3
[19] = test system: Staphylococcus aureus; assay: Downregulation of AdhE protein expression in Staphylococcus aureus assessed as log2 of fold change in protein level measured after 2 hrs by LC-MS/MS analysis relative to control; assay type: functional; outline: as §2
[20] = test system: Staphylococcus aureus; assay: Downregulation of LukS-PV protein expression in Staphylococcus aureus assessed as log2 of fold change in protein level measured after 2 hrs by LC-MS/MS analysis relative to control; assay type: functional; outline: as §2
[21] = test system: Staphylococcus aureus; assay: Downregulation of IlvA protein expression in Staphylococcus aureus assessed as log2 of fold change in protein level measured after 2 hrs by LC-MS/MS analysis relative to control; assay type: functional; outline: as §2
[22] = test system: Staphylococcus aureus; assay: Downregulation of DapE protein expression in Staphylococcus aureus assessed as log2 of fold change in protein level measured after 2 hrs by LC-MS/MS analysis relative to control; assay type: functional; outline: as §2
[23] = test system: Staphylococcus aureus; assay: Downregulation of EsaA protein expression in Staphylococcus aureus assessed as log2 of fold change in protein level measured after 2 hrs by LC-MS/MS analysis relative to control; assay type: functional; outline: as §2
[24] = test system: Staphylococcus aureus; assay: Downregulation of membrane protein expression in Staphylococcus aureus measured after 2 hrs by LC-MS/MS analysis; assay type: functional; outline: as §3
[25] = test system: Staphylococcus aureus; assay: Upregulation of L-serine dehydratase, iron-sulfurdependent subunit alpha expression in Staphylococcus aureus measured after 2 hrs by LC-MS/MS analysis; assay type: functional; outline: as §3

SMILES: CC1CC(C)CN(S(=O)(=O)c2ccc(C(=O)Nc3nnc(-c4ccc(C(F)(F)F)cc4)o3)cc2)C1 (stereo not given)
- MIC [1]: 0.25 µg/mL (≈ 0.492 µM)
- log2FC [2]: -2
- Activity [3]: Active
- Activity [4]: Active
- MIC [5]: 0.25 µg/mL (≈ 0.492 µM)
- Activity [6]: Toxic
- MIC [7]: 0.25 µg/mL (≈ 0.492 µM)
- inhibition [8]: Active
- MIC [9]: 0.25 µg/mL (≈ 0.492 µM)
- log2FC [10]: 3.6
- Activity [11]: Active
- Activity [12]: Active
- Activity [13]: Active
- log2FC [14]: -5.1
- Activity [15]: Active
- Activity [16]: Active
- Activity [17]: 93.8%
- Activity [18]: Active
- log2FC [19]: -2.5
- log2FC [20]: -3.7
- log2FC [21]: -2
- log2FC [22]: -3.3
- log2FC [23]: -2
- Activity [24]: Active
- Activity [25]: Active
